The test system of data set [1] is Pseudomonas aeruginosa. The data set is described as follows: Antibacterial activity against Pseudomonas aeruginosa ATCC 9027 assessed as bacterial growth inhibition by broth microdilution assay. Type of data set: functional.
For data set [2], the system named is Escherichia coli. The data set is described as follows: Antibacterial activity against wild type Escherichia coli ATCC 25922 assessed as bacterial growth inhibition by broth microdilution assay. Type of data set: functional. (In general: Dilution methods test growth across graded concentrations, often in twofold steps.)
The nature of data set [3]: Drug uptake in wild type Escherichia coli ATCC 25922 assessed as drug accumulation across outer membrane. Type of data set: ADME. Summed up:
(§1)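 Cells were washed twice in PBS, aliquoted and pre-shaken 10 min at 37 °C. Compound was added and incubated 10 min at 37 °C, with CFU counted before and after. Samples were spun through cold silicone oil. Supernatants were quantified by LC-MS single-ion monitoring against calibration curves.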

A short description of data set [4]: Drug uptake in Pseudomonas aeruginosa ATCC 9027 assessed as drug accumulation across outer membrane. The class given is ADME. Summed up:
as §1

In data set [5] the test system is Pseudomonas aeruginosa. Description: Antibiotic adjuvant activity against Rifampicin-treated Pseudomonas aeruginosa ATCC 9027 assessed as bacterial growth inhibition by broth microdilution assay. Type of data set: functional. Summed up: (§2)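 Broth microdilution per CLSI M100-S23. Antibiotics spanned 0–256 µg/mL (in DMSO or water), combined with adjuvant at 20, 50 or 100 µM (in DMSO). Inoculum was a 4–6 h culture in full-strength TSB. Plates ran 12–18 h at 37 °C, each treatment in triplicate. OD590 was blank-subtracted and normalized to vehicle growth. MIC is the lowest concentration giving ≥90% inhibition.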

Data set [6] relates to Escherichia coli. The data set is described as follows: Antibiotic adjuvant activity against Erythromycin-treated wild type Escherichia coli ATCC 25922 assessed as fold reduction in bacterial growth inhibition by broth microdilution assay. The class given is functional.
The subject of data set [7] is Escherichia coli. Description: Antibacterial activity against wild type Escherichia coli ATCC 25922 assessed as bacterial growth inhibition at 100 ug/ml by broth microdilution assay. Type of data set: functional.
Data set [8] has as its system Escherichia coli. The data set is described as follows: Antibiotic adjuvant activity against Erythromycin-treated wild type Escherichia coli ATCC 25922 assessed as bacterial growth inhibition by broth microdilution assay. Type of data set: functional. Summed up:
as §2

Data set [9] deals with Pseudomonas aeruginosa. The data set is described as follows: Antibiotic adjuvant activity against Erythromycin-treated Pseudomonas aeruginosa ATCC 9027 assessed as fold reduction in bacterial growth inhibition by broth microdilution assay. Type of data set: functional.
The subject of data set [10] is Pseudomonas aeruginosa. The data set is described as follows: Antibiotic adjuvant activity against Penicillin G-treated Pseudomonas aeruginosa ATCC 9027 assessed as bacterial growth inhibition by broth microdilution assay. Type of data set: functional. Summed up:
as §2

In data set [11] the test system is Pseudomonas aeruginosa. The data set is described as follows: Antibiotic adjuvant activity against Novobiocin-treated Pseudomonas aeruginosa ATCC 9027 assessed as bacterial growth inhibition by broth microdilution assay. Type of data set: functional. Summed up: as §2
The test system of data set [12] is Pseudomonas aeruginosa. The data set is described as follows: Antibacterial activity against Pseudomonas aeruginosa ATCC 9027 assessed as bacterial growth inhibition at 1000 ug/ml by broth microdilution assay. Type of data set: functional.
The test system of data set [13] is Escherichia coli. Description: Antibiotic adjuvant activity against Novobiocin-treated wild type Escherichia coli ATCC 25922 assessed as bacterial growth inhibition by broth microdilution assay. The class given is functional. Summed up: as §2
The test system of data set [14] is Escherichia coli. The data set is described as follows: Antibiotic adjuvant activity against Penicillin G-treated wild type Escherichia coli ATCC 25922 assessed as bacterial growth inhibition by broth microdilution assay. Type of data set: functional. The method, boiled down: as §2
The test system of data set [15] is Pseudomonas aeruginosa. Description: Antibiotic adjuvant activity against Ampicillin-treated Pseudomonas aeruginosa ATCC 9027 assessed as bacterial growth inhibition by broth microdilution assay. Type of data set: functional. Summed up: as §2
Data set [16] relates to Pseudomonas aeruginosa. The data set is described as follows: Antibiotic adjuvant activity against Erythromycin-treated Pseudomonas aeruginosa ATCC 9027 assessed as bacterial growth inhibition by broth microdilution assay. Type of data set: functional. Summed up:
as §2

The test system of data set [17] is Escherichia coli. The data set is described as follows: Antibiotic adjuvant activity against Rifampicin-treated wild type Escherichia coli ATCC 25922 assessed as bacterial growth inhibition by broth microdilution assay. The class given is functional. The method, boiled down:
as §2

Data set [18] relates to Pseudomonas aeruginosa. Description: Antibiotic adjuvant activity against Kanamycin-treated Pseudomonas aeruginosa ATCC 9027 assessed as bacterial growth inhibition by broth microdilution assay. The class given is functional. The method, boiled down: as §2
The subject of data set [19] is Escherichia coli. Description: Antibiotic adjuvant activity against Novobiocin-treated wild type Escherichia coli ATCC 25922 assessed as fold reduction in bacterial growth inhibition by broth microdilution assay. Type of data set: functional.
The test system of data set [20] is Escherichia coli. Description: Antibiotic adjuvant activity against Kanamycin-treated wild type Escherichia coli ATCC 25922 assessed as bacterial growth inhibition by broth microdilution assay. The class given is functional. The method, boiled down: as §2
The test system of data set [21] is Escherichia coli. Description: Antibiotic adjuvant activity against Ampicillin-treated wild type Escherichia coli ATCC 25922 assessed as bacterial growth inhibition by broth microdilution assay. Type of data set: functional. The method, boiled down: as §2

SMILES strings stand for the structures. Converted amounts (≈) assume the structure as drawn. Where only a bound is given, the exact number is not on record here.

One may read the MIC as the lowest concentration found to suppress growth. On to `CO[C@@H]1[C@@H](OC(N)=O)[C@@H](O)[C@H](Oc2ccc3c(O)c(NC(=O)c4ccc(O)c(CC=C(C)C)c4)c(=O)oc3c2C)OC1(C)C` [NOVOBIOCIN], for which the MIC is 256 µg/mL (≈ 418 µM) in data set [1] and 128 µg/mL (≈ 209 µM) in data set [2].
For `CO[C@H]1/C=C/O[C@@]2(C)Oc3c(C)c(O)c4c(O)c(c(/C=N/N5CCN(C)CC5)c(O)c4c3C2=O)NC(=O)/C(C)=C\C=C\[C@H](C)[C@H](O)[C@@H](C)[C@@H](O)[C@@H](C)[C@H](OC(C)=O)[C@@H]1C` [RIFAMPIN], in that order: 16 µg/mL (≈ 19.4 µM) and 8 µg/mL (≈ 9.72 µM).
Turning to `CC1(C)S[C@@H]2[C@H](NC(=O)Cc3ccccc3)C(=O)N2[C@H]1C(=O)O` [PENICILLIN G], the MIC was over 256 µg/mL in [1] and 64 µg/mL (≈ 191 µM) in [2].
Regarding `O=C(O)c1cn(C2CC2)c2cc(N3CCNCC3)c(F)cc2c1=O` [CIPROFLOXACIN], the figures for the Drug uptake in [3] and in data set [4] were 2.4 nmol and 1.8 nmol, respectively.
For the compound `CC[C@H]1OC(=O)[C@H](C)[C@@H](O[C@H]2C[C@@](C)(OC)[C@@H](O)[C@H](C)O2)[C@H](C)[C@@H](O[C@@H]2O[C@H](C)C[C@H](N(C)C)[C@H]2O)[C@](C)(O)C[C@@H](C)C(=O)[C@H](C)[C@@H](O)[C@]1(C)O` [ERYTHROMYCIN], the MIC in data set [1] and in data set [2] was 128 µg/mL (≈ 174 µM) in each case.
As to `NC[C@H]1O[C@H](O[C@H]2[C@H](O)[C@@H](O[C@H]3O[C@H](CO)[C@@H](O)[C@H](N)[C@H]3O)[C@H](N)C[C@@H]2N)[C@H](O)[C@@H](O)[C@@H]1O` [KANAMYCIN], the values for the MIC in data set [1] and in [2] were over 64 µg/mL and 64 µg/mL (≈ 132 µM), respectively.
In general, inhibition refers to the share of the control response that was lost under treatment. Turning to `Cl.Cl.N=C(N)Nc1ccc(NC(=O)CCC(=O)Nc2ccc(NC(=N)N)cc2)cc1`, the Drug uptake in [3] and in data set [4] was 1.1 nmol each time. Moreover, the MIC in data set [5] is 16 µg/mL; in data set [8], 64 µg/mL; in data set [10], over 256 µg/mL; in data set [11] it was 256 µg/mL; in data set [13] it was 64 µg/mL; in data set [14], 64 µg/mL. Moreover, the MIC in data set [15] is 128 µg/mL; in data set [16], 64 µg/mL; in data set [17], 8 µg/mL; in data set [18], over 64 µg/mL; in data set [20], 64 µg/mL; in data set [21], 16 µg/mL. Moreover, the “fold change (FC)” value in data set [6], in data set [9] and in [19] was 2 throughout. Further, the inhibition at 100 µg/mL in data set [7] is 18%. Further, the inhibition at 1000 µg/mL in [12] worked out at 33%.
Consider `Cl.Cl.N=C(N)Nc1ccc(NC(=O)CCC(=O)Nc2ccc(N)cc2)cc1`, for which the Drug uptake in data set [3] turned out to be 1.3 nmol; in [4], 0.3 nmol. Moreover, the MIC is 16 µg/mL in [5]; 64 µg/mL in data set [8]; over 256 µg/mL in data set [10]; 256 µg/mL in data set [11]; 64 µg/mL in data set [13]; 64 µg/mL in data set [14]. In addition, the MIC in data set [15] is 128 µg/mL; in data set [16], 64 µg/mL; in [17], 8 µg/mL; in data set [18], over 64 µg/mL; in [20], 64 µg/mL; in data set [21], 16 µg/mL. For the same compound, the “fold change (FC)” value in data set [6] and in [9] was 2 in each case.
As for `Cl.Cl.Nc1ccc(NC(=O)CCC(=O)Nc2ccc(N)cc2)cc1`, the Drug uptake in data set [3] came out at 3.3 nmol; in [4], 2 nmol. The MIC is 16 µg/mL in [5]; 128 µg/mL in [8]; over 256 µg/mL in data set [10]; 256 µg/mL in [11]; 128 µg/mL in data set [13]; 64 µg/mL in data set [14]. For the same compound, the MIC in data set [15] was 128 µg/mL; in data set [16], 64 µg/mL; in [17] it was 8 µg/mL; in data set [18], over 64 µg/mL; in [20], 64 µg/mL; in [21] it was 16 µg/mL. In addition, the “fold change (FC)” value in data set [9] was 2.
On to `CC1(C)S[C@@H]2[C@H](NC(=O)[C@H](N)c3ccccc3)C(=O)N2[C@H]1C(=O)O` [AMPICILLIN], for which the Drug uptake in data set [3] and in data set [4] was under 0.06 nmol in each case. In addition, the MIC in [1] is 128 µg/mL (≈ 366 µM); in [2] it was 16 µg/mL (≈ 45.8 µM).
As to `Cl.Cl.N=C(N)c1ccc(NC(=O)CCC(=O)Nc2ccc(C(=N)N)cc2)cc1`, the figures for the Drug uptake in [3] and in data set [4] were 1 nmol and 0.9 nmol, respectively. The MIC in data set [5] is 16 µg/mL; in data set [8] it was 128 µg/mL; in data set [10], over 256 µg/mL; in [11], 256 µg/mL; in [13], 64 µg/mL; in data set [14], 64 µg/mL. The MIC was 128 µg/mL in data set [15]; 64 µg/mL in data set [16]; 4 µg/mL in [17]; over 64 µg/mL in data set [18]; 64 µg/mL in [20]; 16 µg/mL in data set [21]. Besides, the “fold change (FC)” value in [9] came out at 2.
